Measurements: ChEMBL document CHEMBL3407444, “Novel 2,4-disubstituted pyrimidines as potent, selective, and cell-permeable inhibitors of neuronal nitric oxide synthase” (J Med Chem, 2015)

Tests used:
[1] = biological target: T1, Sigma non-opioid intracellular receptor 1 (Homo sapiens, UniProt Q99720); test: Binding affinity to human sigma-1 receptor at 10 uM after 90 mins by radioligand displacement assay relative to control
CYP3A4 = CYP3A4 (Homo sapiens, UniProt P08684); test: Inhibition of human liver microsomal CYP3A4 using midazolam as substrate at 10 uM preincubated for 5 mins followed by NADPH addition measured after 5 mins by LC-MS/MS analysis; type: ADME; details: liver microsomes, probe midazolam
CYP3A4, sequence (P08684 whole entry): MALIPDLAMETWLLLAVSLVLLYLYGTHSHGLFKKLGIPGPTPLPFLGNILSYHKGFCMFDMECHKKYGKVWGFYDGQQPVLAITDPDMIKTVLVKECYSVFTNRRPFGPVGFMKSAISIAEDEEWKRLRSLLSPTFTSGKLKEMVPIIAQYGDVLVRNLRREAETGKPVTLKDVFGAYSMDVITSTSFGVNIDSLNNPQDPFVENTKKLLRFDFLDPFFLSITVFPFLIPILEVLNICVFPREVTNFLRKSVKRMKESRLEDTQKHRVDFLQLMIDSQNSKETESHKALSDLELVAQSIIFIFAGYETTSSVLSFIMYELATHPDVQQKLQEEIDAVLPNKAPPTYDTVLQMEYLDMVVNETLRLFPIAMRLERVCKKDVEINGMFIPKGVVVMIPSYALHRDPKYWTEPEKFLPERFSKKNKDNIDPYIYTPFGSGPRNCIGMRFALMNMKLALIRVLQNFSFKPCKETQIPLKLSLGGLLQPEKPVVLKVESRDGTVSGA
Outline: (§1)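 Human liver microsomes in Kphos buffer, test compound at 10 μM (DMSO). Probe substrate added and preincubated 5 min at 37 °C, then started with NADPH. Incubation times: CYP3A4 (midazolam) 5 min, CYP2D6 (bufuralol) 10 min, CYP2C19 (S-mephenytoin) 20 min. Stopped with cold acetonitrile containing internal standard. Metabolites measured by LC-MS/MS; % inhibition from peak-area ratios relative to DMSO control.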

CYP2D6 = CYP2D6 (Homo sapiens, UniProt P10635); test: Inhibition of human liver microsomal CYP2D6 using bufuralol as substrate at 10 uM preincubated for 5 mins followed by NADPH addition measured after 10 mins by LC-MS/MS analysis; type: ADME; details: liver microsomes, probe bufuralol; outline: as §1
[2] = biological target: 5-hydroxytryptamine receptor 2A (Homo sapiens) (UniProt P28223); test: Binding affinity to human 5-HT2A receptor at 10 uM after 90 mins by radioligand displacement assay relative to control
5-hydroxytryptamine receptor 2A (Homo sapiens), sequence (P28223 whole entry): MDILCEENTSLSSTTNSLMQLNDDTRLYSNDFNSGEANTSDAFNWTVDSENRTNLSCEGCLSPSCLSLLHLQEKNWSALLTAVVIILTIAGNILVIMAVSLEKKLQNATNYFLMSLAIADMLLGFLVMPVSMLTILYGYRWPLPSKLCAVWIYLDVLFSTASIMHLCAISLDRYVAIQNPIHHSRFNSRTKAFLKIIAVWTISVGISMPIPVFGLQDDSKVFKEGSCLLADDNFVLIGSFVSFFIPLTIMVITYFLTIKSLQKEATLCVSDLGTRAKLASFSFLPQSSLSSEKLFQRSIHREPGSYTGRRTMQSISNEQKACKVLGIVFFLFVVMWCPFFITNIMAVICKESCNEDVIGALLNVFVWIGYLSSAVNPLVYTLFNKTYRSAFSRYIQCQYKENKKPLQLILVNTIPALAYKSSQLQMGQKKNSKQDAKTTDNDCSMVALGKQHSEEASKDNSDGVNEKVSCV

[3] = Permeability across apical to basolateral side in human Caco2 cells assessed as drug recovery at 10 uM after 2 hrs by LC/MS/MS analysis; type: ADME, cell-based; details: caco-2, 2 h
Outline: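 Caco-2 monolayers grown 3 weeks, integrity checked by Lucifer yellow transport. Compound 10 μM for 2 h added apically; apical buffer HBSS/10 mM HEPES with glucose, pH 6.5, basolateral transport buffer pH 7.4. Receiver side sampled and quantified by LC/MS/MS; recovery reported.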

[4] = biological target: D(3) dopamine receptor (Homo sapiens) (UniProt P35462); details: 10 uM
D(3) dopamine receptor (Homo sapiens), sequence (P35462 whole entry): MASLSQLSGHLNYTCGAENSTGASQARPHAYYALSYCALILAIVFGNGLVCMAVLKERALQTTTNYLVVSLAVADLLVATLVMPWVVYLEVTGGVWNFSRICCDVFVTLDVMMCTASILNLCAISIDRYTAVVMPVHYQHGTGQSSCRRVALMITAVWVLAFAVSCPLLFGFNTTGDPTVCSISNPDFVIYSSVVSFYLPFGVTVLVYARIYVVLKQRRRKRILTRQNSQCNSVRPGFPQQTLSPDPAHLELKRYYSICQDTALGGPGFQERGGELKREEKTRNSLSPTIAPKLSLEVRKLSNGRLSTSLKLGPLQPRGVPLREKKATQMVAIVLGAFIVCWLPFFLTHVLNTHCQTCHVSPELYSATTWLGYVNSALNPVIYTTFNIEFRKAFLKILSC

[5] = biological target: T1, Sigma non-opioid intracellular receptor 1; test: Binding affinity to human sigma-1 receptor after 90 mins by radioligand displacement assay
[6] = biological target: T2, Alpha-2C adrenergic receptor (Homo sapiens, UniProt P18825); test: Binding affinity to human adrenergic alpha-2C receptor after 90 mins by radioligand displacement assay
T2 sequence (P18825 whole entry): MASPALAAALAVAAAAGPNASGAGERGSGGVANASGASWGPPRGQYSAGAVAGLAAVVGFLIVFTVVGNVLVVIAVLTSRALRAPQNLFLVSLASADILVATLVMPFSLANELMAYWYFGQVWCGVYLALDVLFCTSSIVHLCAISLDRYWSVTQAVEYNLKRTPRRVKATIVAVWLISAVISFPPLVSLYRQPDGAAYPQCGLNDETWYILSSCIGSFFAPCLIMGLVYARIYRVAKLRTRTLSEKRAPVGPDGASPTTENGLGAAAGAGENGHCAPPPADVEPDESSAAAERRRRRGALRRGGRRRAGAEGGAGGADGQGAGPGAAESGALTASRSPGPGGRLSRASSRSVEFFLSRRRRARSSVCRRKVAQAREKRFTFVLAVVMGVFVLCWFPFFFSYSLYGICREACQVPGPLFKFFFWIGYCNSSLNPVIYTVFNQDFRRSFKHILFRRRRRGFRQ

[7] = biological target: T3, Alpha-2C adrenergic receptor (Homo sapiens) (UniProt P18825); test: Binding affinity to human adrenergic alpha-2C receptor at 10 uM after 90 mins by radioligand displacement assay relative to control
T3 sequence (whole entry): T2 sequence (P18825 whole entry)

[8] = biological target: T4, 5-hydroxytryptamine receptor 1A (Homo sapiens) (UniProt P08908); details: 10 uM
T4 sequence (whole entry): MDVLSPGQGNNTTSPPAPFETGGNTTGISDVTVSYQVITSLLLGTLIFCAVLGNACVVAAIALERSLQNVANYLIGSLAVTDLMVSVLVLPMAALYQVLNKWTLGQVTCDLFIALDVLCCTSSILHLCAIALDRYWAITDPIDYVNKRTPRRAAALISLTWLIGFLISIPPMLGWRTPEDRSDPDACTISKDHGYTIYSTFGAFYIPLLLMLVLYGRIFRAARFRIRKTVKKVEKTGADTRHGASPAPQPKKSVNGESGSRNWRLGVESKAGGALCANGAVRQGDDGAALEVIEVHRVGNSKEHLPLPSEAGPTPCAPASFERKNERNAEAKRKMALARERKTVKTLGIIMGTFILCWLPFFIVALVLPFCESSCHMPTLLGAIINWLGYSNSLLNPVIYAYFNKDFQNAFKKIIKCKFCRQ

CYP2C19 = CYP2C19 (Homo sapiens, UniProt P33261); test: Inhibition of human liver microsomal CYP2C19 using S-mephenytoin as substrate at 10 uM preincubated for 5 mins followed by NADPH addition measured after 20 mins by LC-MS/MS analysis; type: ADME; details: liver microsomes, probe S-mephenytoin; outline: as §1
CYP2C19, sequence (P33261 whole entry): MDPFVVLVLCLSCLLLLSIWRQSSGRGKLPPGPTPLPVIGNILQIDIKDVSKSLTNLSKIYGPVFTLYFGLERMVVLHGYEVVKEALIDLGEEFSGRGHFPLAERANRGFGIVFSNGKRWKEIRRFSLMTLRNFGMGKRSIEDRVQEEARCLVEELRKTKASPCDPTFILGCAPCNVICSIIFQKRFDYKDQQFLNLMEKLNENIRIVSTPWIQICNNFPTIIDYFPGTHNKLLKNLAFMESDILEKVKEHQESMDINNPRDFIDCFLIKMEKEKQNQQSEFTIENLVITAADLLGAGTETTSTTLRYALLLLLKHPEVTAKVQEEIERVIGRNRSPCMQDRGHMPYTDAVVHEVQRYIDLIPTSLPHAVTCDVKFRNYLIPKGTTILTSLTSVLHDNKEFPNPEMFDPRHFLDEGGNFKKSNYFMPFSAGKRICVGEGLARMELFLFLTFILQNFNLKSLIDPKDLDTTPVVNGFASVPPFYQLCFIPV

Homo sapiens = species: Homo sapiens; test: Binding affinity to human sigma-2 receptor at 10 uM after 90 mins by radioligand displacement assay relative to control
Nitric oxide synthase 1 [9] = biological target: Nitric oxide synthase 1 (Rattus norvegicus, UniProt P29476); test: Binding affinity to recombinant rat neuronal NOS overexpressed in Escherichia coli assessed as production of nitric oxide from L-arginine measured for 5 mins by oxyhemoglobin NO capture assay
Nitric oxide synthase 1 (Rattus norvegicus, UniProt P29476), sequence (P29476 whole entry): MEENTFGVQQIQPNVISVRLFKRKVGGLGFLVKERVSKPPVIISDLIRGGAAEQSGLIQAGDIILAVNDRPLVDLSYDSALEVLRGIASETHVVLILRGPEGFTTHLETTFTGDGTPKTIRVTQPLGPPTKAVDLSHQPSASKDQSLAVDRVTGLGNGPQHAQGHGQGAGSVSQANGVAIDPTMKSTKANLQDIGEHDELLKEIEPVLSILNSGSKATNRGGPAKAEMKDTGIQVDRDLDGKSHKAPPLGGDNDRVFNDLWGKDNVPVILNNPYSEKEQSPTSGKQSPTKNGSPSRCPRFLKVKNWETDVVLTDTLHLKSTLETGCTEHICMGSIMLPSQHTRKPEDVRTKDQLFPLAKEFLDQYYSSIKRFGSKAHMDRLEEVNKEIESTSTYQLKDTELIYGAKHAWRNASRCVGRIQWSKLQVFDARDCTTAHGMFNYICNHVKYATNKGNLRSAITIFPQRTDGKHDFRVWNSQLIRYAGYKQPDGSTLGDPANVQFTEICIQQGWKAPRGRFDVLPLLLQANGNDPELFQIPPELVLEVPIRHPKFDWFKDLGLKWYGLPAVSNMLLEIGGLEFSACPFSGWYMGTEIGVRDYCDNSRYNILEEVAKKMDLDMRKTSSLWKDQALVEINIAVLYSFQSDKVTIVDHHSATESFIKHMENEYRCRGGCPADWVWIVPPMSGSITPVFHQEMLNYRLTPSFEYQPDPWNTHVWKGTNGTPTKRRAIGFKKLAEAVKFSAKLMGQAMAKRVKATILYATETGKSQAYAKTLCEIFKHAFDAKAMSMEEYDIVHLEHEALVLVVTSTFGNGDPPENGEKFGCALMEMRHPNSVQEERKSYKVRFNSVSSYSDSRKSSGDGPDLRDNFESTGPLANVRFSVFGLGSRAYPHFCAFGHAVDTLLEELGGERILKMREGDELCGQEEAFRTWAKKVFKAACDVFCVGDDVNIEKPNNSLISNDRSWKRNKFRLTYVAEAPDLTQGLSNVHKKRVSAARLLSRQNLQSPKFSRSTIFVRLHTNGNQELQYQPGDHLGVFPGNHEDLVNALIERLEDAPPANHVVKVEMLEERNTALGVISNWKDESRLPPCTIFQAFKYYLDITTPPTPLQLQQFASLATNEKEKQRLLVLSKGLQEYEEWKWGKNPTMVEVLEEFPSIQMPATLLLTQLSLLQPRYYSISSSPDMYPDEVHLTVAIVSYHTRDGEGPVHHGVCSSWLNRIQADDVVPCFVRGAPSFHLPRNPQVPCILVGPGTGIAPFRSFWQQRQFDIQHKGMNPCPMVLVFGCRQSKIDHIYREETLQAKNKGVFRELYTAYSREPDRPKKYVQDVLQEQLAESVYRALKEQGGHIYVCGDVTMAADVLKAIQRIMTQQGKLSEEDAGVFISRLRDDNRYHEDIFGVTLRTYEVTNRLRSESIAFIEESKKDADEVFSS

[10] = Inhibition of calmodulin-dependent bovine neuronal NOS using [3H]-arginine as substrate assessed as citrulline formation after 30 mins; design: species or system Bos taurus
[11] = Selectivity ratio of Ki for recombinant bovine endothelial NOS to Ki for recombinant rat neuronal NOS
[12] = Selectivity ratio of Ki for recombinant human neuronal NOS to Ki for recombinant rat neuronal NOS
[13] = Selectivity ratio of Ki for recombinant mouse macrophage inducible NOS to Ki for recombinant rat neuronal NOS
Nitric oxide synthase 1 [14] = biological target: Nitric oxide synthase 1 (Homo sapiens, UniProt P29475); test: Binding affinity to recombinant human neuronal NOS overexpressed in Escherichia coli assessed as production of nitric oxide from L-arginine measured for 5 mins by oxyhemoglobin NO capture assay
Nitric oxide synthase 1 (Homo sapiens, UniProt P29475), sequence (P29475 whole entry): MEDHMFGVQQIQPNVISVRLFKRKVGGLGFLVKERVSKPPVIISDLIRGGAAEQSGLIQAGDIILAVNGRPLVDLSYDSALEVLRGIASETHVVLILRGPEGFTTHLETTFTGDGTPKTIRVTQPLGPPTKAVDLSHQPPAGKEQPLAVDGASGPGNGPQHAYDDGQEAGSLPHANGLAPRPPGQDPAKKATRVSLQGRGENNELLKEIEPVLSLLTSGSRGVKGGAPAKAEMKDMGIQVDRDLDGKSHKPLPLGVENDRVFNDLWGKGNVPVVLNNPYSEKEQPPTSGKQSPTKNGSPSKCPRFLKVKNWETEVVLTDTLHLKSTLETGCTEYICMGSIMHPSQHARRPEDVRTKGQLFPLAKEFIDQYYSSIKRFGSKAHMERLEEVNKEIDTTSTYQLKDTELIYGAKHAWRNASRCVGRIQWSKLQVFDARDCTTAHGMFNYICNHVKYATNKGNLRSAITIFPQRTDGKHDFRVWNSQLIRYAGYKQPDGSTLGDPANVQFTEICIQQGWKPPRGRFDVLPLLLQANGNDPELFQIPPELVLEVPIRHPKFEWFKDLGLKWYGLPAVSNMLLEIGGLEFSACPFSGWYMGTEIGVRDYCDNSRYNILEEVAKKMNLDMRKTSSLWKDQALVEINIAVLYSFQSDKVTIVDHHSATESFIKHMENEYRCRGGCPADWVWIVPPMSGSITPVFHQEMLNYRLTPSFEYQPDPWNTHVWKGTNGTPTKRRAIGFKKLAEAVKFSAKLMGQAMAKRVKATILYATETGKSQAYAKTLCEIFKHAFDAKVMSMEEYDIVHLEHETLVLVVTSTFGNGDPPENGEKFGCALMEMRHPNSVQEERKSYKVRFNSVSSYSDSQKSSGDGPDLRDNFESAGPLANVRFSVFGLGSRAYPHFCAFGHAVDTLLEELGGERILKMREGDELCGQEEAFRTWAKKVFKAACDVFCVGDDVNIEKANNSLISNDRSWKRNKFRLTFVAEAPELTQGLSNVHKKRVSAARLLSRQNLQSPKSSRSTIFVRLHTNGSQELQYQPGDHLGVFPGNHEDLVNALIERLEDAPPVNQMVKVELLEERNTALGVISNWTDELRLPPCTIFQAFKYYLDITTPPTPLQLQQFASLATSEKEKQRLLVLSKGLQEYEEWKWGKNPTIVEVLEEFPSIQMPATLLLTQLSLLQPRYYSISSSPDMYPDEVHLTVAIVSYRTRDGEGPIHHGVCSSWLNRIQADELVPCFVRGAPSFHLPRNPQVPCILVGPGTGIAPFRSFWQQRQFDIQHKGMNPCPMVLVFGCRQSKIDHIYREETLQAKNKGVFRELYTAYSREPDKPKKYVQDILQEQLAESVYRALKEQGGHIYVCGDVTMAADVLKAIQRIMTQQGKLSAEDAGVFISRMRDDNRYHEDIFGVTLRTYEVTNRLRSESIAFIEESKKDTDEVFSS

[15] = biological target: T5, Nitric oxide synthase, inducible (Mus musculus, UniProt P29477); test: Binding affinity to recombinant mouse macrophage inducible NOS overexpressed in Escherichia coli assessed as production of nitric oxide from L-arginine measured for 5 mins by oxyhemoglobin NO capture assay
T5 sequence (P29477 whole entry): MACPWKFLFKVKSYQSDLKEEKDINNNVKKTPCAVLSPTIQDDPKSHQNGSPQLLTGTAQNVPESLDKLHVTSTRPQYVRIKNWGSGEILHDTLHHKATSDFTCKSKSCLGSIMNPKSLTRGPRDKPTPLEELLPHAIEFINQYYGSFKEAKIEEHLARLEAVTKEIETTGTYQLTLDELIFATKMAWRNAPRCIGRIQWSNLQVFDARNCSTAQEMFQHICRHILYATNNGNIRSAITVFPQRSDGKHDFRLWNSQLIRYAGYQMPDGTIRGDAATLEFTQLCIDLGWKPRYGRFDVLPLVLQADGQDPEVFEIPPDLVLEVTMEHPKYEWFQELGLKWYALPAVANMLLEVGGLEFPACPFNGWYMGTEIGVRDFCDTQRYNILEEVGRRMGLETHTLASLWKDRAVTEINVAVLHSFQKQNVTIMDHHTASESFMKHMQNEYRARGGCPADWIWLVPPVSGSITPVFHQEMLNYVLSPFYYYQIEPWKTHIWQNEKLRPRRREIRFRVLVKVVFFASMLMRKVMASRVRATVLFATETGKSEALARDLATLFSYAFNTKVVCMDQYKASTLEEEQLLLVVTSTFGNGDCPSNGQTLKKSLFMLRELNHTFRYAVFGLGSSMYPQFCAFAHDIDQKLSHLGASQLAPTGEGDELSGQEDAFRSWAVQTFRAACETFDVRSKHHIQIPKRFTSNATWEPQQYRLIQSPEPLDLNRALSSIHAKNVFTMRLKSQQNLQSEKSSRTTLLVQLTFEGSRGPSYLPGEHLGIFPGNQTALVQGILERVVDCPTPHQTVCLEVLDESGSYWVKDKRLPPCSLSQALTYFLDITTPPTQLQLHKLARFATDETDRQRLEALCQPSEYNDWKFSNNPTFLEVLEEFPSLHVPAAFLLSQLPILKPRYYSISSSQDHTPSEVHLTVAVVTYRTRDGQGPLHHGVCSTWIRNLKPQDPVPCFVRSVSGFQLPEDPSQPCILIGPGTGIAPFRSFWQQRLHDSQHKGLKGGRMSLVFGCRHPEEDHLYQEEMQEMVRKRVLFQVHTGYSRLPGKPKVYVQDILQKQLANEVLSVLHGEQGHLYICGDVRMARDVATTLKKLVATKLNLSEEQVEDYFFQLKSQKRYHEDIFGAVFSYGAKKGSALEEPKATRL

Nitric oxide synthase 3 = biological target: T6, Nitric oxide synthase 3 (Bos taurus, UniProt P29473); test: Binding affinity to recombinant bovine endothelial NOS overexpressed in Escherichia coli assessed as production of nitric oxide from L-arginine measured for 5 mins by oxyhemoglobin NO capture assay
T6 sequence (P29473 whole entry): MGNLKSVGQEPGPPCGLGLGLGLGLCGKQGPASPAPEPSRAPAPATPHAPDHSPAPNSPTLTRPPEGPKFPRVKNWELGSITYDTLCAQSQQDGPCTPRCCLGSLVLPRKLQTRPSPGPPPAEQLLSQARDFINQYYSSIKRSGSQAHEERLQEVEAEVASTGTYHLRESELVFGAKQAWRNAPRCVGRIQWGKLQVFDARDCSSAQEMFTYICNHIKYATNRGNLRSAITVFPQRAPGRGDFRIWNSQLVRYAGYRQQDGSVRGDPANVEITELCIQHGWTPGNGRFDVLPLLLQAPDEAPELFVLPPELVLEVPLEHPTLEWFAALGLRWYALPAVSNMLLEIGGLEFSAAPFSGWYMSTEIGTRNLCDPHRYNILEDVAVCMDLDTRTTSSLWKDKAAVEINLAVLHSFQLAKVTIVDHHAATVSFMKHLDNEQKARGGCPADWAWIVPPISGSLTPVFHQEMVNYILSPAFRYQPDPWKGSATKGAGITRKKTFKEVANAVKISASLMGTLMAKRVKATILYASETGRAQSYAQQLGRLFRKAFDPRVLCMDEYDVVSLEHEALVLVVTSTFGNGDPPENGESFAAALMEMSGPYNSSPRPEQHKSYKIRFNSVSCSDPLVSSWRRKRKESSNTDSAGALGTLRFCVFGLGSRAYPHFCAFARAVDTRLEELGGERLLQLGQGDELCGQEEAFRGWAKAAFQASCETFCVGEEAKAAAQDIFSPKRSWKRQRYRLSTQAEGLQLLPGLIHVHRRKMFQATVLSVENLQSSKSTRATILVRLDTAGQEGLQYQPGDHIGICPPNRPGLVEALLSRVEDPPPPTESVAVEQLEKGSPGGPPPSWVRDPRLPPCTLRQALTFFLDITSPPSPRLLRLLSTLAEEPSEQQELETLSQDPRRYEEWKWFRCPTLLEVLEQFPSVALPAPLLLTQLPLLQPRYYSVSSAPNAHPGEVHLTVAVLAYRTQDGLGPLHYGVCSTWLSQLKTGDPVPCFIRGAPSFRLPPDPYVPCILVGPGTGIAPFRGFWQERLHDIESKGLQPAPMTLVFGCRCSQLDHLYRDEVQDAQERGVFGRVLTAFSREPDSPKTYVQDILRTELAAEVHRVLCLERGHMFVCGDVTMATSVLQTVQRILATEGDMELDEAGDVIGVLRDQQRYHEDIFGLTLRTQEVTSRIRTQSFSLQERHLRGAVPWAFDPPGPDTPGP
Outline: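 Purified recombinant bovine eNOS (E. coli-expressed) at 37 °C in 100 mM HEPES, 10% glycerol, pH 7.4, with 10 μM L-arginine and tetrahydrobiopterin, 100 μM NADPH, 0.83 mM CaCl2, ~320 units/mL calmodulin, and 3 μM human oxyhemoglobin. Methemoglobin formation read at 401 nm every 22 s for 5 min. Nine inhibitor concentrations (500 μM–50 nM), at least duplicate.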

T1 sequence (Q99720 whole entry): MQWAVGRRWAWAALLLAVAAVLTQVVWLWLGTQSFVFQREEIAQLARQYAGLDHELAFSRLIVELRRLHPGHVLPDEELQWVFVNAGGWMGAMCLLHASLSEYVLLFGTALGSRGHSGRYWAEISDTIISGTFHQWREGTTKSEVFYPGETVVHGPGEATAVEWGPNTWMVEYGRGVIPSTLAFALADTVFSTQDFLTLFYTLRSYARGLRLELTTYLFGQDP

Cl.Fc1cccc(CCCNCCc2ccnc(-n3ccnc3)n2)c1
inhibition [1]: 94%
inhibition at 5 min, 10 µM (CYP3A4): > 70%
inhibition at 10 min, 10 µM (CYP2D6): > 70%
inhibition [2]: 88%
Drug recovery [3]: 73%
inhibition [4]: 87%
Ki [5]: 0.2 µM
Ki [6]: 0.2 µM
inhibition [7]: 95%
inhibition [8]: 83%
inhibition at 20 min, 10 µM (CYP2C19): > 70%
inhibition (Homo sapiens): 88%

Cc1cn(-c2nccc(CCNCCCc3cccc(F)c3)n2)cn1
Ki (Nitric oxide synthase 1 [9]): 81 µM

c1ccc(-n2ccnc2)cc1
IC50 [10]: 25 µM

Fc1cccc(CCCNCCc2ccnc(-n3cncn3)n2)c1
Ki (Nitric oxide synthase 1 [9]): 27 µM

c1c[nH]cn1 [IMIDAZOLE]
IC50 [10]: 200 µM

Fc1cccc(C2CC2CNCCc2ccnc(-n3ccnc3)n2)c1 (stereo not given)
Ratio Ki [11]: 71
Ratio Ki [12]: 6.4
Ratio Ki [13]: 34

Cc1cncn1-c1nccc(CCNCCCc2cccc(F)c2)n1
Ki (Nitric oxide synthase 1 [14]): 0.303 µM
Ki [15]: 24 µM
Ki (Nitric oxide synthase 1 [9]): 0.06 µM
Ki (Nitric oxide synthase 3): 15.4 µM

Cc1nccn1-c1nccc(CCNCCCc2cccc(F)c2)n1
Ki (Nitric oxide synthase 1 [9]): 11.5 µM

Clc1cccc(CCCNCCc2ccnc(-n3ccnc3)n2)c1
Ki [15]: 0.91 µM
Ratio Ki [11]: 253
Ratio Ki [12]: 3.9
Ratio Ki [13]: 28

Fc1cccc(C[C@@H]2C[C@H]2NCCc2ccnc(-n3ccnc3)n2)c1
Ki (Nitric oxide synthase 1 [14]): 0.137 µM
Ki [15]: 2.14 µM
Ki (Nitric oxide synthase 1 [9]): 0.018 µM
Ki (Nitric oxide synthase 3): 10.3 µM

Fc1cccc(CCCNCc2ccnc(-n3ccnc3)n2)c1
Ratio Ki [11]: 33
Ratio Ki [13]: 4

Fc1cccc(CCNCCNc2ccnc(-n3ccnc3)n2)c1
Ratio Ki [11]: 109
Ratio Ki [13]: 17

Fc1cccc(C[C@H]2C[C@@H]2NCCc2ccnc(-n3ccnc3)n2)c1
Ki (Nitric oxide synthase 1 [14]): 0.873 µM
Ki [15]: 3 µM
Ki (Nitric oxide synthase 1 [9]): 0.15 µM
Ki (Nitric oxide synthase 3): 40 µM
